Experimental findings from ChEMBL document CHEMBL1131139, “Synthesis and antibacterial activity of ketolides (6-O-methyl-3-oxoerythromycin derivatives): a new class of antibacterials highly potent against macrolide-resistant and -susceptible respiratory pathogens” (1998) are described below.

Assay type in all cases: functional
For test [1], the system named is Streptococcus pneumoniae. The test is described as follows: In vitro inhibitory activity against Streptococcus pneumoniae (EryRi 030SJ5i). An outline of the steps: (§1)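 Two-fold agar dilution on Mueller-Hinton agar (pH 7.4). Inoculum from overnight plate cultures suspended in Mueller-Hinton broth, adjusted to 10^9 CFU/mL, diluted 1:200 and spotted by multipoint inoculator at about 10^4 CFU/spot. Plates incubated 37 °C for 20 h. MIC taken as lowest concentration with no visible growth.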

Test [2] deals with Staphylococcus aureus. Nature of the test: In vitro inhibitory activity against Staphylococcus aureus (EryRi 011GO25i). An outline of the steps: as §1
The test system of test [3] is Haemophilus influenzae. The test is described as follows: In vitro inhibitory activity against Haemophilus influenzae (351HT3). An outline of the steps: as §1
For a further test, the system named is Escherichia coli. The test is described as follows: In vitro inhibitory activity against Escherichia coli (250 UC5). An outline of the steps: as §1
For test [4], the system named is Streptococcus pneumoniae. Nature of the test: In vitro inhibitory activity against Streptococcus pneumoniae (EryRc 030SJ1). An outline of the steps: as §1
In test [5] the test system is Staphylococcus aureus. Nature of the test: In vitro inhibitory activity against Staphylococcus aureus (EryRc 011CB20). An outline of the steps: as §1
The subject of test [6] is Staphylococcus aureus. The test is described as follows: In vitro inhibitory activity against Staphylococcus aureus (011UC4). An outline of the steps: as §1
A further test deals with Streptococcus pyogenes. Nature of the test: In vitro inhibitory activity against Streptococcus pyogenes (02A1UC1). An outline of the steps: as §1
Test [7] deals with Haemophilus influenzae. The test is described as follows: In vitro inhibitory activity against Haemophilus influenzae (351CB12). An outline of the steps:
as §1

In test [8] the test system is Staphylococcus epidermidis. Nature of the test: In vitro inhibitory activity against Staphylococcus epidermidis (EryRi 012GO11i). An outline of the steps:
as §1

The subject of test [9] is Streptococcus pneumoniae. The test is described as follows: In vitro inhibitory activity against Streptococcus pneumoniae (032UC1). An outline of the steps: as §1

Values after ≈ are worked out from the molar mass of the structure shown.

As for `CC[C@H]1OC(=O)[C@H](C)C(=O)[C@H](C)[C@@H](O[C@@H]2O[C@H](C)C[C@H](N(C)C)[C@H]2O)[C@](C)(OC)C[C@@H](C)/C(=N\OC[C@@H](N)C(=O)[O-])[C@H](C)[C@@H](O)[C@]1(C)O.[K+]`, the MIC against Streptococcus pneumoniae [1], in the test on Staphylococcus aureus [2], in the test with Haemophilus influenzae [3], against Escherichia coli, in the test on Streptococcus pneumoniae [4] and against Staphylococcus aureus [5] was 40 µg/mL each time. The MIC (with Staphylococcus aureus [6]; with Streptococcus pyogenes; against Haemophilus influenzae [7]; in test [8]; in the test with Streptococcus pneumoniae [9]) was 40 µg/mL throughout.
On to `CCCNCCO/N=C1\[C@H](C)C[C@@](C)(OC)[C@H](O[C@@H]2O[C@H](C)C[C@H](N(C)C)[C@H]2O)[C@@H](C)C(=O)[C@@H](C)C(=O)O[C@H](CC)[C@@](C)(O)[C@H](O)[C@H]1C`, for which the MIC in the test on Streptococcus pneumoniae [1] worked out at 1.2 µg/mL (≈ 1.74 µM); with Staphylococcus aureus [2], 0.3 µg/mL (≈ 0.436 µM); in the test with Haemophilus influenzae [3], 40 µg/mL (≈ 58.1 µM); against Escherichia coli it was 40 µg/mL (≈ 58.1 µM); against Streptococcus pneumoniae [4], 40 µg/mL (≈ 58.1 µM); against Staphylococcus aureus [5] it was 40 µg/mL (≈ 58.1 µM). In addition, the MIC against Staphylococcus aureus [6] came out at 0.15 µg/mL (≈ 0.218 µM); with Streptococcus pyogenes, 0.04 µg/mL (≈ 0.0581 µM); in the test on Haemophilus influenzae [7] it was 10 µg/mL (≈ 14.5 µM); in test [8], 0.15 µg/mL (≈ 0.218 µM); against Streptococcus pneumoniae [9], 10 µg/mL (≈ 14.5 µM).
On to `C#CCNCCO/N=C1\[C@H](C)C[C@@](C)(OC)[C@H](O[C@@H]2O[C@H](C)C[C@H](N(C)C)[C@H]2O)[C@@H](C)C(=O)[C@@H](C)C(=O)O[C@H](CC)[C@@](C)(O)[C@H](O)[C@H]1C`, for which the MIC against Streptococcus pneumoniae [1] is 40 µg/mL (≈ 58.5 µM); in the test on Staphylococcus aureus [2], 5 µg/mL (≈ 7.31 µM); against Haemophilus influenzae [3], 20 µg/mL (≈ 29.2 µM); with Escherichia coli it was 40 µg/mL (≈ 58.5 µM); in the test with Streptococcus pneumoniae [4] it was 5 µg/mL (≈ 7.31 µM); in the test on Staphylococcus aureus [5] it was 40 µg/mL (≈ 58.5 µM). Moreover, the MIC with Staphylococcus aureus [6] stood at 0.3 µg/mL (≈ 0.439 µM); in the test with Streptococcus pyogenes, 0.08 µg/mL (≈ 0.117 µM); against Haemophilus influenzae [7], 10 µg/mL (≈ 14.6 µM); in [8] it was 0.3 µg/mL (≈ 0.439 µM); with Streptococcus pneumoniae [9], 2.5 µg/mL (≈ 3.66 µM).
On to `CC[C@H]1OC(=O)[C@H](C)[C@@]2(O)O[C@@](C)(C[C@@H](C)/C(=N\OCOCCOC)[C@H](C)[C@@H](O)[C@]1(C)O)[C@H](O[C@@H]1O[C@H](C)C[C@H](N(C)C)[C@H]1O)[C@H]2C`, for which the MIC in the test on Streptococcus pneumoniae [1], against Staphylococcus aureus [2], in the test on Haemophilus influenzae [3], in the test with Escherichia coli, against Streptococcus pneumoniae [4] and in the test on Staphylococcus aureus [5] was 40 µg/mL (≈ 59.1 µM) throughout. Moreover, the MIC (against Staphylococcus aureus [6]; against Streptococcus pyogenes; in the test with Haemophilus influenzae [7]; in [8]; with Streptococcus pneumoniae [9]) was 40 µg/mL (≈ 59.1 µM) throughout.
With `CC[C@H]1OC(=O)[C@H](C)C(=O)[C@H](C)[C@@H](O[C@@H]2O[C@H](C)C[C@H](N(C)C)[C@H]2O)[C@](C)(OC)C[C@@H](C)/C(=N\OCCN2CCCC2)[C@H](C)[C@@H](O)[C@]1(C)O`, the MIC against Streptococcus pneumoniae [1] came out at 40 µg/mL (≈ 57.1 µM); against Staphylococcus aureus [2], 2.5 µg/mL (≈ 3.57 µM); with Haemophilus influenzae [3], 40 µg/mL (≈ 57.1 µM); against Escherichia coli, 40 µg/mL (≈ 57.1 µM); in the test on Streptococcus pneumoniae [4], 20 µg/mL (≈ 28.6 µM); with Staphylococcus aureus [5], 40 µg/mL (≈ 57.1 µM). The MIC was found to be 0.6 µg/mL (≈ 0.857 µM) in the test on Staphylococcus aureus [6]; 0.15 µg/mL (≈ 0.214 µM) with Streptococcus pyogenes; 20 µg/mL (≈ 28.6 µM) against Haemophilus influenzae [7]; 0.6 µg/mL (≈ 0.857 µM) in [8]; 20 µg/mL (≈ 28.6 µM) against Streptococcus pneumoniae [9].
Consider `CC[C@H]1OC(=O)[C@H](C)C(=O)[C@H](C)[C@@H](O[C@@H]2O[C@H](C)C[C@H](N(C)C)[C@H]2O)[C@](C)(OC)C[C@@H](C)C(=O)[C@@H](C)[C@H]2NC(=O)O[C@@]21C`, for which the MIC in the test on Streptococcus pneumoniae [1] turned out to be 40 µg/mL (≈ 65.3 µM); against Staphylococcus aureus [2] it was 40 µg/mL (≈ 65.3 µM); against Haemophilus influenzae [3], 20 µg/mL (≈ 32.6 µM); in the test on Escherichia coli, 40 µg/mL (≈ 65.3 µM); against Streptococcus pneumoniae [4], 40 µg/mL (≈ 65.3 µM); with Staphylococcus aureus [5] it was 40 µg/mL (≈ 65.3 µM). Also, the MIC worked out at 5 µg/mL (≈ 8.16 µM) with Staphylococcus aureus [6]; 2.5 µg/mL (≈ 4.08 µM) in the test on Streptococcus pyogenes; 20 µg/mL (≈ 32.6 µM) in the test with Haemophilus influenzae [7]; 40 µg/mL (≈ 65.3 µM) in test [8]; 0.3 µg/mL (≈ 0.49 µM) in the test with Streptococcus pneumoniae [9].
